# Biological target: T1, CYP2B6 (Homo sapiens, UniProt P20813)
# T1 sequence (P20813 1-491): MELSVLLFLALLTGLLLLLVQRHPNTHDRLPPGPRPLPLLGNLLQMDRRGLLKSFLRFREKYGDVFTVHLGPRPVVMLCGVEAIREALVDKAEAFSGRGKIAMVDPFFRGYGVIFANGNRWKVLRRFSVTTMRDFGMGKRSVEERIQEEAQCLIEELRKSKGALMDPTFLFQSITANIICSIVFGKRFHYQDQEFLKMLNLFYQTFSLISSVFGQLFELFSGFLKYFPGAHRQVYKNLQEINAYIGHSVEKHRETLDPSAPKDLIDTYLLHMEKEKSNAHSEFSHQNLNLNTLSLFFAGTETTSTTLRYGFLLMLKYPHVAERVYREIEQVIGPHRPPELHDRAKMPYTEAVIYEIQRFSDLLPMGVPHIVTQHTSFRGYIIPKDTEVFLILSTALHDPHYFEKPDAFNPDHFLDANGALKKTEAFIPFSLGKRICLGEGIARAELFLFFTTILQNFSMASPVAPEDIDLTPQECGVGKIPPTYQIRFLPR
# Test: Product formation kinetic analysis
# Format: in vitro ADME
# Settings: cDNA-expressed CYP2B6
# In short: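 cDNA-expressed CYP2B6 (5–20 nM) in 100 mM potassium phosphate pH 7.4 at 37 °C. Eight substrate concentrations, 0.5–100 μM (0.5–30 μM for one poorly soluble analogue); parent drug run the same way. NADPH regenerating system, 5–20 min, with linearity in enzyme and time set by pilot runs. Ice-cold acetonitrile stop. Product measured by SRM uHPLC-MS/MS or UV, without authentic standards. KM from a substrate-inhibition fit; fold change is analogue KM divided by the parent's 8-hydroxylation KM.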
row,SMILES,Km
1,"O=C1Nc2ccc(Cl)cc2[C@@](C#CC2CC2)(C(F)(F)F)O1 [EFV, (4S)-6-Chloro-4-(2-cyclopropylethynyl)-1,4-dihydro-4-(trifluoromethyl)-2H-3,1-benzoxazin-2-one, reference compound]",3.6 ± 1.7 µM
2,"CC1Nc2ccc(Cl)cc2C(C#CC2CC2)(C(F)(F)F)O1 (stereo not drawn) [analogue 1, 6-Chloro-4-(2-cyclopropylethynyl)-1,4-dihydro-2-methyl-4-(trifluoromethyl)-2H-3,1-benzoxazine]",~1 µM
3,"O=C1CC(C#CC2CC2)(C(F)(F)F)c2cc(Cl)ccc2N1 (stereo not drawn) [analogue 4, 6-Chloro-4-(cyclopropylethynyl)-3,4-dihydro-4-(trifluoromethyl)-2(1H)-quinolinone]",14 ± 6.4 µM

# Biological target: T2, rat CYP2B1 (Rattus norvegicus, UniProt P00176)
# T2 sequence (P00176 1-491): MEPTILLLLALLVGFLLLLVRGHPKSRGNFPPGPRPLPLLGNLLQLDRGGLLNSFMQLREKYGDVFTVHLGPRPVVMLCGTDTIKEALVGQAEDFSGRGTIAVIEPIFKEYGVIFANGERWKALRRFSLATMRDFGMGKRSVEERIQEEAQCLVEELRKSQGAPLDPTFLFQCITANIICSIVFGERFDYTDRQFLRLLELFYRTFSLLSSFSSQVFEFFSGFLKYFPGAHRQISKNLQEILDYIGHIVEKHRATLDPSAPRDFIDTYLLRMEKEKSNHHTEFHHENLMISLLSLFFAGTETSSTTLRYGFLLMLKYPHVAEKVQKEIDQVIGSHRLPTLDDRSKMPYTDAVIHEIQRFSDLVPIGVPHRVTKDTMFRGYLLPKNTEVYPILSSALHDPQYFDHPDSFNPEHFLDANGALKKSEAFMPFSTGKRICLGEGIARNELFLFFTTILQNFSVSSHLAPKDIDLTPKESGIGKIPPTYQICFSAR
# Test: Comparison of metabolite formation by cDNA-expressed CYP2B1 and CYP2B6
# Format: in vitro ADME
# Settings: 10 nM cDNA-expressed CYP2B1, 10 μM substrate, 30 min
# In short: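 cDNA-expressed rat CYP2B1 or human CYP2B6 systems, both with cytochrome b5 (CYP:reductase:b5 molar ratio 1:1:2 for 2B1, 1:10:2 for 2B6), 10 nM, run side by side with 10 μM substrate in 100 mM potassium phosphate pH 7.4. 5 min preincubation at 37 °C, then NADPH regenerating system for 30 min at 37 °C. Acetonitrile stop, then uHPLC-MS or uHPLC-UV (220 nm). CYP2B1 peak height normalised to mean CYP2B6 peak height (100%). Three independent experiments, mean ± SEM.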
row,SMILES,Metabolite formation by CYP2B1 (in words)
1,"COc1ccc(C(=O)Nc2ccc(Cl)cc2C(O)(C#CC2CC2)C(F)(F)F)cc1 (racemic) [methoxybenzamide analogue, rac N-[4-Chloro-2-[3-cyclopropyl-1-hydroxy-1-(trifluoromethyl)-2-propynyl]phenyl]-4-methoxybenzamide]",did not form metabolites
2,"CCCC#CC1(C(F)(F)F)OC(=O)Nc2ccc(Cl)cc21 (racemic) [pentynyl analogue, rac 6-Chloro-1,4-dihydro-4-(1-pentynyl)-4-(trifluoromethyl)-2H-3,1-benzoxazin-2-one]",M4 and M5 formation
3,Nc1ccc(Cl)cc1[C@](O)(C#CC1CC1)C(F)(F)F [(R)-5-Chloro-α-(cyclopropylethynyl)-2-amino-α-(trifluoromethyl)benzenemethanol],displayed activity
4,Nc1ccc(Cl)cc1[C@@](O)(C#CC1CC1)C(F)(F)F [(S)-5-Chloro-α-(cyclopropylethynyl)-2-amino-α-(trifluoromethyl)benzenemethanol],displayed activity
5,"O=C1Nc2ccc(Cl)cc2[C@@](/C=C/C2CC2)(C(F)(F)F)O1 [E-dihydroefavirenz, (E)-Dihydroefavirenz]",M2 formation

# Same assay, conditions: 10 nM enzyme, 10 μM substrate, 30 min; CYP2B6 peak height set at 100%
row,SMILES,Metabolite formed by CYP2B1 as percent of metabolite formed by CYP2B6
1,"O=C1Nc2c(O)cc(Cl)cc2[C@@](C#CC2CC2)(C(F)(F)F)O1 [8-OH EFV, 8-hydroxyefavirenz]",~48%

# Source: article PMC5155582 (ChemMedChem, 2016)
